{"source": "ChEMBL document CHEMBL4177769", "about": "“Highly Selective and Potent Ectonucleotide Pyrophosphatase-1 (NPP1) Inhibitors Based on Uridine 5'-Pα,α-Dithiophosphate Analogues” (J Med Chem, 2018)", "key": {"[1]": {"molecular_target": "T1, Ectonucleotide pyrophosphatase/phosphodiesterase family member 1 (Homo sapiens) (UniProt P22413)", "T1 sequence (whole entry)": "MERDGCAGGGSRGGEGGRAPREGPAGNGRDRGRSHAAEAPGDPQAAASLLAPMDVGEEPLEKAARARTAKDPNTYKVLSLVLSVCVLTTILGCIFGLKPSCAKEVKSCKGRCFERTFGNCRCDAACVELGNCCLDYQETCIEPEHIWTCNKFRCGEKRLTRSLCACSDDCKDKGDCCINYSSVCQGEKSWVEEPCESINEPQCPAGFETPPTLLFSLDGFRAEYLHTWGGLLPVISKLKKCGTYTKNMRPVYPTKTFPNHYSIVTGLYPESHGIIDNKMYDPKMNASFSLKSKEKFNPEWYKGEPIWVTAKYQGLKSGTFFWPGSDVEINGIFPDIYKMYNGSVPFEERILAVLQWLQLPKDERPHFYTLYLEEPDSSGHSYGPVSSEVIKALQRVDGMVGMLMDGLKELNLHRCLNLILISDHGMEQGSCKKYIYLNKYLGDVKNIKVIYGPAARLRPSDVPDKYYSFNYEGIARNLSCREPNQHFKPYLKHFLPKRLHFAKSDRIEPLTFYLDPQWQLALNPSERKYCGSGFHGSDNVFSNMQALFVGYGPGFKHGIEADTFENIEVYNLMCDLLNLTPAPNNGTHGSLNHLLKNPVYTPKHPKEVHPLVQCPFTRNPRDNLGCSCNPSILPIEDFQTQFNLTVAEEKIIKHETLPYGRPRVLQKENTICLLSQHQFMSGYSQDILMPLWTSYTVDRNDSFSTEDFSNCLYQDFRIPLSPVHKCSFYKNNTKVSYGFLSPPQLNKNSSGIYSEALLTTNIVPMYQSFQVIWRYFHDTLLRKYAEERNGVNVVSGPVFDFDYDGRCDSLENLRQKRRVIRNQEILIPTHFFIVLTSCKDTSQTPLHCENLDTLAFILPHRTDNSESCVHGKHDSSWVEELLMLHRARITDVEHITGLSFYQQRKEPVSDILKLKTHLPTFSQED", "experiment": "Inhibition of human NPP1 at 100 uM using pNP-TMP as substrate preincubated for 3 mins followed by substrate addition measured after 15 mins relative to control", "summary_of_the_method": "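Human NPP1 (4−5 μg) or NPP3 (12−14 μg) cell lysate in mM 1 CaCl2, 140 NaCl, 5 KCl, 50 Tris pH 8.5, 37 °C. Compound at 100 μM, 3 min preincubation, 100 μM pNP-TMP substrate. p-Nitrophenol read at 405 nm after 15 min. Blank with enzyme added at end subtracted. Activity without compound taken as 100%. At least two independent experiments in triplicate.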"}, "[2]": {"molecular_target": "P2Y purinoceptor 6 (Homo sapiens) (UniProt Q15077)", "sequence (Q15077 whole entry)": "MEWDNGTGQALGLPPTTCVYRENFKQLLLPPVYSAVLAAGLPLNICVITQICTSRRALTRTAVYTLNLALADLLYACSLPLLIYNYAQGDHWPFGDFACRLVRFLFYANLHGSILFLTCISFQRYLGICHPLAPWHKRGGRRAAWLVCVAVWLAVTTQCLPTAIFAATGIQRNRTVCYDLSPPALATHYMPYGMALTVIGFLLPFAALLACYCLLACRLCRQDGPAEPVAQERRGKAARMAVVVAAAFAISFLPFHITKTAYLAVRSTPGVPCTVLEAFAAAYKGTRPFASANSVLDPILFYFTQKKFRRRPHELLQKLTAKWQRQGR", "experiment": "Agonist activity at recombinant human P2RY6 expressed in AD293 cells assessed as increase in intracellular IP1 levels", "assay_type": "functional, cell-based", "summary_of_the_method": "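Human P2Y6 receptor stably expressed in AD293 cells. Compound at 100 μM. Gq activation read as accumulation of inositol 1-phosphate (IP1).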"}, "[3]": {"molecular_target": "P2Y purinoceptor 6 (Homo sapiens) (UniProt Q15077)", "experiment": "Agonist activity at recombinant human P2RY6 expressed in AD293 cells assessed as increase in intracellular calcium levels by Fluo-4/AM dye-based spectrofluorometer", "assay_type": "functional, cell-based", "summary_of_the_method": "(§1)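 Human P2Y2, P2Y4 or P2Y6 receptor stably expressed in AD293 cells. Compound at 100 μM. Agonism read as change in intracellular calcium (Δ[Ca2+]i), with UDP or UTP as control.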"}, "[4]": {"molecular_target": "P2Y purinoceptor 2 (Homo sapiens) (UniProt P41231)", "sequence (P41231 whole entry)": "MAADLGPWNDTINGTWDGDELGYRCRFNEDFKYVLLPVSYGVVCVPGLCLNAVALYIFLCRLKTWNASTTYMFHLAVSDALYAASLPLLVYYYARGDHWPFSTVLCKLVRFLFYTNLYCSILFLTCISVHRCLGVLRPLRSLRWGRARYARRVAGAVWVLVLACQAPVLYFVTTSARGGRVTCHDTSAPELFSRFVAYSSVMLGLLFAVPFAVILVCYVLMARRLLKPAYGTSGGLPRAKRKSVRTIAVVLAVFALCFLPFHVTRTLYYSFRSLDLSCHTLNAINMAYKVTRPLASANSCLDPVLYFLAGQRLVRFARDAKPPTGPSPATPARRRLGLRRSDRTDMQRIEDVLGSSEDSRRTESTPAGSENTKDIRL", "experiment": "Agonist activity at recombinant human P2RY2 expressed in AD293 cells assessed as increase in intracellular calcium levels by Fluo-4/AM dye-based spectrofluorometer", "assay_type": "functional, cell-based", "summary_of_the_method": "as §1"}, "[5]": {"molecular_target": "T2, Ectonucleoside triphosphate diphosphohydrolase 3 (Homo sapiens) (UniProt O75355)", "T2 sequence (whole entry)": "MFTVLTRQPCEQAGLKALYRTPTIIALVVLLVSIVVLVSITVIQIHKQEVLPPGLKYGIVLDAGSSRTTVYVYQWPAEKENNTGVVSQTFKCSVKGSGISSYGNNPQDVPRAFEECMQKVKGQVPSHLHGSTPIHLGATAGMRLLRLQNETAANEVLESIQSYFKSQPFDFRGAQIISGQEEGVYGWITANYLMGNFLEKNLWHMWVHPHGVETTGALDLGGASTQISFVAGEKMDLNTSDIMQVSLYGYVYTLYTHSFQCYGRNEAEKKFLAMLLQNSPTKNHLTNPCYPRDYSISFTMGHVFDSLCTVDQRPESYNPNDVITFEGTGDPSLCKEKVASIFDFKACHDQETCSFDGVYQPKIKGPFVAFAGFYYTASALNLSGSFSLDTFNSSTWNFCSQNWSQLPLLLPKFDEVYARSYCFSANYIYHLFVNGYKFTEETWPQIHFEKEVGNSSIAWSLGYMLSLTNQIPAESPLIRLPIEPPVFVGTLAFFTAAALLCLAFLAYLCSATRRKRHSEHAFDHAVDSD", "experiment": "Inhibition of human NTPDase3 at 100 uM using ATP as substrate preincubated for 3 mins followed by substrate addition measured after 10 mins by malachite green reagent-based assay", "summary_of_the_method": "(§2)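 Compound at 100 μM, 3 min preincubation, 100 μM ATP, 10 min. Stopped with malachite green; Pi read at 630 nm. Blank with enzyme added after stop subtracted. Activity with ATP alone taken as 100%.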"}, "[6]": {"molecular_target": "T3, Ectonucleoside triphosphate diphosphohydrolase 2 (Homo sapiens) (UniProt Q9Y5L3)", "T3 sequence (whole entry)": "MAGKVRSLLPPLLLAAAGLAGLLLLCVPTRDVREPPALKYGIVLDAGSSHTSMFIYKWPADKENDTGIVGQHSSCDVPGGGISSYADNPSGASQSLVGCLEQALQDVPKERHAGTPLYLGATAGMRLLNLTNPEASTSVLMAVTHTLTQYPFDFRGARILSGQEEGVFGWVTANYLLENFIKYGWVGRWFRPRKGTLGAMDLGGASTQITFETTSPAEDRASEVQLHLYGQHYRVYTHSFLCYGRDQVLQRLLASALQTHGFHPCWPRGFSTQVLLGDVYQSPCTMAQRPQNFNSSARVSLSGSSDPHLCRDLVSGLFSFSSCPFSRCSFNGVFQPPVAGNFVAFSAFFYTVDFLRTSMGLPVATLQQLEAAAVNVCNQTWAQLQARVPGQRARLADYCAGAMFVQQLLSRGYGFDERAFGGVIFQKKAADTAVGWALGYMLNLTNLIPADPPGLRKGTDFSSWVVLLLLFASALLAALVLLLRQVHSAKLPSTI", "experiment": "Inhibition of human NTPDase2 at 100 uM using ATP as substrate preincubated for 3 mins followed by substrate addition measured after 10 mins by malachite green reagent-based assay", "summary_of_the_method": "as §2"}}, "note": "The source made the active and inactive calls. The rule behind the calls is not given here.", "data": [{"smiles": "O=c1ccn([C@@H]2O[C@H](COP(=S)(S)OP(=O)(O)O)[C@@H](O)[C@H]2O)c(=O)[nH]1", "note": "(stereo partly drawn)", "values": [{"measurement": "inhibition", "setting": "[1]", "result": "80 to 100", "unit": "%"}, {"measurement": "Activity", "setting": "[2]", "result": "Active"}, {"measurement": "Activity", "setting": "[3]", "result": "Active"}, {"measurement": "Activity", "setting": "[4]", "result": "inactive"}, {"measurement": "inhibition", "setting": "[5]", "result": 15, "unit": "%"}, {"measurement": "inhibition", "setting": "[6]", "result": 15, "unit": "%"}]}, {"smiles": "O=c1ccn([C@@H]2O[C@H](COP(=S)(S)OP(=O)(O)CP(=O)(O)O)[C@@H](O)[C@H]2O)c(=O)[nH]1", "note": "(stereo partly drawn)", "values": [{"measurement": "inhibition", "setting": "[1]", "result": "80 to 100", "unit": "%"}, {"measurement": "Activity", "setting": "[2]", "result": "inactive"}, {"measurement": "Activity", "setting": "[3]", "result": "Active"}, {"measurement": "Activity", "setting": "[4]", "result": "inactive"}, {"measurement": "inhibition", "setting": "[5]", "result": 15, "unit": "%"}, {"measurement": "inhibition", "setting": "[6]", "result": 15, "unit": "%"}]}, {"smiles": "O=c1ccn([C@@H]2O[C@H](COP(=S)(S)OP(=O)(O)OP(=O)(O)O)[C@@H](O)[C@H]2O)c(=O)[nH]1", "note": "(stereo partly drawn)", "values": [{"measurement": "inhibition", "setting": "[1]", "result": 100, "unit": "%"}, {"measurement": "Activity", "setting": "[2]", "result": "Active"}, {"measurement": "Activity", "setting": "[3]", "result": "Active"}, {"measurement": "Activity", "setting": "[4]", "result": "inactive"}, {"measurement": "inhibition", "setting": "[5]", "result": "inactive"}, {"measurement": "inhibition", "setting": "[6]", "result": "inactive"}]}]}
